This passage reports MIC, Activity and inhibition results from ChEMBL document CHEMBL1154468, “Synthesis and evaluation of fluoroquinolone derivatives as substrate-based inhibitors of bacterial efflux pumps” (2008).

For assay [1], the system named is Escherichia coli. The assay is described as follows: Antibacterial activity against Escherichia coli AG102 overexpressing acrAB by broth microdilution technique. It is filed as functional. Summed up:
(§1)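 MIC determined against E. coli AG102, an acrAB overexpresser, alongside its susceptible parental control AG100.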

The test system of assay [2] is Pseudomonas aeruginosa. In words: Antibacterial activity against Pseudomonas aeruginosa K1536 overexpressing mexCD by broth microdilution technique. It is filed as functional. Summed up:
(§2)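 MIC tested on P. aeruginosa PAO1, the susceptible control, and on its derivatives OCR1 (mexAB overexpresser) and K1536 (mexCD overexpresser).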

Assay [3] has as its target T1, Quinolone resistance protein NorA (Staphylococcus aureus) (UniProt P0A0J7).
T1 sequence (whole entry): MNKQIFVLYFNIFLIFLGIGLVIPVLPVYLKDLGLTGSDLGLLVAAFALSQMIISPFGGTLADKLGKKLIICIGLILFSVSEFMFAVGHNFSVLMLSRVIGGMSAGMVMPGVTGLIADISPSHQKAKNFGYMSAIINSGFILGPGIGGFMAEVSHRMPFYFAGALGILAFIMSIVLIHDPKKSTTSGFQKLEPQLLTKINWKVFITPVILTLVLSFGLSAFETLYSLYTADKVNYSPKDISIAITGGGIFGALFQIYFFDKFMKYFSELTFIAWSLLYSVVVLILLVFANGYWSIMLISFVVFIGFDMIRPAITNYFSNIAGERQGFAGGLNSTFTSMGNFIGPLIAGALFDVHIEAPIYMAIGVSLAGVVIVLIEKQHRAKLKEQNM
In words: Inhibition of NorA efflux pump in Staphylococcus aureus K2361 assessed as reduction of ethidium bromide efflux for 5 mins.

Assay [4] has as its system Pseudomonas aeruginosa. In words: Antibacterial activity against Pseudomonas aeruginosa PAO1 by broth microdilution technique. It is filed as functional. The procedure, abridged:
as §2

Assay [5] deals with Staphylococcus aureus. The assay is described as follows: Antibacterial activity against Staphylococcus aureus K1758-A overexpressing mepA by broth microdilution technique. It is filed as functional. Summed up: (§3)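 S. aureus K1758-P is the susceptible control for K1758-A, a K1758-background strain carrying a constructed plasmid for mepA overexpression. MIC was determined on both.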

The test system of assay [6] is Staphylococcus aureus. The assay is described as follows: Antibacterial activity against Staphylococcus aureus K1902 by broth microdilution technique. It is filed as functional.
The subject of assay [7] is Staphylococcus aureus. The assay is described as follows: Antibacterial activity against Staphylococcus aureus K2361 overexpressing norA by broth microdilution technique. It is filed as functional. The procedure, abridged:
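MIC assessed on norA-overexpressing S. aureus K2361, paired with K1902 as its susceptible control.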

The subject of assay [8] is Staphylococcus aureus. In words: Antibacterial activity against ciprofloxacin-resistant Staphylococcus aureus at > 100 ug/ml by broth microdilution technique. It is filed as functional, organism-based.
The subject of assay [9] is Staphylococcus aureus. In words: Inhibition of MepA efflux pump in Staphylococcus aureus […] assessed as reduction of ethidium bromide efflux for 5 mins.
The subject of assay [10] is Escherichia coli. The assay is described as follows: Antibacterial activity against Escherichia coli AG100 by broth microdilution technique. It is filed as functional. The procedure, abridged:
as §1

For assay [11], the system named is Pseudomonas aeruginosa. The assay is described as follows: Antibacterial activity against Pseudomonas aeruginosa OCR1 overexpressing mexAB by broth microdilution technique. It is filed as functional. The procedure, abridged: as §2
Assay [12] concerns Staphylococcus aureus. The assay is described as follows: Antibacterial activity against Staphylococcus aureus K1758-P by broth microdilution technique. It is filed as functional. Summed up:
as §3

In assay [13] the target is T1, Quinolone resistance protein NorA (Staphylococcus aureus). The assay is described as follows: Inhibition of NorA efflux pump in Staphylococcus aureus K2361 assessed as reduction of ethidium bromide efflux at 0.5 uM […].
For assay [14], the system named is Staphylococcus aureus. The assay is described as follows: Inhibition of MepA efflux pump in Staphylococcus aureus K2361 assessed as reduction of ethidium bromide efflux at 2 uM for 5 mins. The note with it: in the assay text read “K1758-A” for “K2361”.
Assay [15] has as its target T1, Quinolone resistance protein NorA (Staphylococcus aureus). In words: Inhibition of NorA efflux pump in Staphylococcus aureus K2361 assessed as reduction of ethidium bromide efflux at 2 uM for 5 mins.
Assay [16] deals with Staphylococcus aureus. The assay is described as follows: Inhibition of MepA efflux pump in Staphylococcus aureus K2361 assessed as reduction of ethidium bromide efflux at 10 uM for 5 mins. The note with it: in the assay text read “K1758-A” for “K2361”.
Assay [17] has as its system Staphylococcus aureus. The assay is described as follows: Inhibition of MepA efflux pump in Staphylococcus aureus K2361 assessed as reduction of ethidium bromide efflux at 0.5 uM […]. The note with it: in the assay text read “K1758-A” for “K2361”.
Assay [18] addresses T1, Quinolone resistance protein NorA (Staphylococcus aureus). The assay is described as follows: Inhibition of NorA efflux pump in Staphylococcus aureus K2361 assessed as reduction of ethidium bromide efflux at 10 uM for 5 mins.
For assay [19], the system named is Staphylococcus aureus. The assay is described as follows: Inhibition of MepA efflux pump in Staphylococcus aureus K2361 assessed as reduction of ethidium bromide efflux at 30 uM for 5 mins. The conditions noted are these: in the assay text read “K1758-A” for “K2361”.
Assay [20] concerns the target T1, Quinolone resistance protein NorA (Staphylococcus aureus). The conditions noted are these: 30 uM.

Values after ≈ are worked out from the molar mass of the structure shown. Active and inactive are the calls of the source. No cut-off for these calls is given here.

Turning to `O=C(Nc1ccccc1)Nc1ccc(CN2CCN(c3cc4c(cc3F)c(=O)c(C(=O)O)cn4C3CC3)CC2)cc1`, the MIC in [1] worked out at 10 µg/mL (≈ 18 µM); in assay [2], 50 µg/mL (≈ 90 µM); in [4], 50 µg/mL (≈ 90 µM); in assay [5] it was 0.63 µg/mL (≈ 1.13 µM); in [6] it was 0.31 µg/mL (≈ 0.558 µM); in [7], 1.25 µg/mL (≈ 2.25 µM). The MIC in assay [10] was 5 µg/mL (≈ 9 µM); in assay [11] it was 50 µg/mL (≈ 90 µM); in assay [12] it was 0.63 µg/mL (≈ 1.13 µM). In addition, the result in [3], in assay [8] and in assay [9] was inactive.
Regarding `NCCC[C@H](N)C(=O)N[C@@H](Cc1ccccc1)C(=O)N1CCN(c2cc3c(cc2F)c(=O)c(C(=O)O)cn3C2CC2)CC1`, the MIC in assay [1] was 10 µg/mL (≈ 16.9 µM); in assay [2], 50 µg/mL (≈ 84.4 µM); in assay [4], 50 µg/mL (≈ 84.4 µM); in [6], above 10 µg/mL; in assay [10] it was 10 µg/mL (≈ 16.9 µM); in assay [11] it was 50 µg/mL (≈ 84.4 µM). The MIC in assay [12] is above 10 µg/mL.
Consider `CC1COc2c(N3CCN(C)CC3)c(F)cc3c(=O)c(C(=O)O)cn1c23` (stereo not given) [OFLOXACIN], for which the MIC in [1] was determined as 0.16 µg/mL (≈ 0.443 µM); in [2], 6.25 µg/mL (≈ 17.3 µM); in assay [4] it was 1.25 µg/mL (≈ 3.46 µM); in [5] it was 1.25 µg/mL (≈ 3.46 µM); in assay [6] it was 0.63 µg/mL (≈ 1.74 µM); in assay [7], 2.5 µg/mL (≈ 6.92 µM). In addition, the MIC in [10] was found to be 0.08 µg/mL (≈ 0.221 µM); in assay [11], 6.25 µg/mL (≈ 17.3 µM); in assay [12], 0.63 µg/mL (≈ 1.74 µM).
For `NCc1ccc(NC(=O)Nc2ccc(Cl)cc2)cc1`, in [13], the inhibition came to 20%.
Same read-out and setting: next, `NCc1ccc(NC(=O)Nc2ccccc2)cc1`: 20%.
For `CC1COc2c(NCc3ccc(NC(=O)Nc4ccccc4)cc3)c(F)cc3c(=O)c(C(=O)O)cn1c23` (stereo not given), the inhibition in assay [14] was found to be 65.9%; in [15], 85.6%; in assay [16] it was 84.1%; in [17], 53.4%; in assay [18] it was 96.4%; in [13], 73.6%. For the same compound, the MIC in assay [1] is 10 µg/mL (≈ 19.9 µM); in [2] it was 100 µg/mL (≈ 199 µM); in assay [4], 50 µg/mL (≈ 99.5 µM); in assay [6] it was above 100 µg/mL; in assay [7] it was 100 µg/mL (≈ 199 µM); in assay [10], 10 µg/mL (≈ 19.9 µM). Further, the MIC in assay [11] is 50 µg/mL (≈ 99.5 µM); in assay [12], above 100 µg/mL.
As to `O=C(Nc1ccccc1)Nc1ccccc1`, in assay [13], the inhibition worked out at 20%.
As for `NCCC[C@@H](NC(=O)[C@@H](N)Cc1ccccc1)C(=O)N1CCN(c2cc3c(cc2F)c(=O)c(C(=O)O)cn3C2CC2)CC1`, the MIC is 10 µg/mL (≈ 16.9 µM) in [1]; 50 µg/mL (≈ 84.4 µM) in assay [2]; 50 µg/mL (≈ 84.4 µM) in [4]; above 10 µg/mL in assay [5]; 10 µg/mL (≈ 16.9 µM) in assay [6]; above 10 µg/mL in [7]. The MIC worked out at 10 µg/mL (≈ 16.9 µM) in assay [10], 50 µg/mL (≈ 84.4 µM) in assay [11] and 10 µg/mL (≈ 16.9 µM) in [12].
As for `O=C(O)c1cn(C2CC2)c2cc(N3CCNCC3)c(F)cc2c1=O` [CIPROFLOXACIN], the MIC in assay [1] was determined as 0.04 µg/mL (≈ 0.121 µM); in [2] it was 0.78 µg/mL (≈ 2.35 µM); in assay [4] it was 0.16 µg/mL (≈ 0.483 µM); in assay [5], 0.63 µg/mL (≈ 1.9 µM); in assay [6] it was 0.16 µg/mL (≈ 0.483 µM); in [7] it was 2.5 µg/mL (≈ 7.54 µM). Moreover, the minimum inhibitory concentration (MIC) in [10] was at most 0.019 µg/mL; in assay [11], 0.78 µg/mL (≈ 2.35 µM); in assay [12] it was 0.16 µg/mL (≈ 0.483 µM).
With `COC(=O)[C@H]1[C@H]2C[C@@H]3c4[nH]c5cc(OC)ccc5c4CCN3C[C@H]2C[C@@H](OC(=O)c2cc(OC)c(OC)c(OC)c2)[C@@H]1OC`, the inhibition in assay [19] came to 32%; in assay [20], 81%.
